MrgX1 ag: activates human MrgX1 receptor signaling. 0.44% of 310,000 active. B-score at 10 µM. Q96LB2. MrgX1-HEK293 cells, Fluo-4 calcium fluorescence, agonist mode; stronger effect = higher value;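 active means calcium response B-score plate-corrected fluorescence ratio at least 3 library SD, with starting fluorescence B-score inside 5 SD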
Target sequence (Q96LB2 whole entry, looked up): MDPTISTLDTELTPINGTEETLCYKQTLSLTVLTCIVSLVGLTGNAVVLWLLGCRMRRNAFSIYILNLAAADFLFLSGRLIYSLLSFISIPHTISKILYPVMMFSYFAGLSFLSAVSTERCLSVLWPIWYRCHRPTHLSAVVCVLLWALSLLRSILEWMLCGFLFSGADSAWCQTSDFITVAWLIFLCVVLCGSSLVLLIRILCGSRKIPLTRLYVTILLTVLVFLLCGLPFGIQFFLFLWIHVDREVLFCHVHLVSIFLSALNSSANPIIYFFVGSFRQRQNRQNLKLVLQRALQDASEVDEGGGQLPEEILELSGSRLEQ
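Material: MrgX1-expressing HEK293 cells; input: 15,000 cells per well; doses: test compound given as first of three sequential additions; schedule: overnight plating before 1 h dye loading; technique: Fluo-4 NW calcium-flux fluorescence, kinetic read; evaluation: baseline-normalised fluorescence change ratio, B-scored; control set: plate-wise positive and negative controls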
RGS4 act: RGS4 potentiation or activation; AID 463111; HEK293 M3R/inducible RGS4, carbachol calcium flux Fluo4; stronger effect = lower value; 0.92% of 310,000 active; B-score at 10 µM;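 active means B-score of the integrated calcium signal more than 4 SD below the library mean, with starting fluorescence not abnormally high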;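 further: negative B-score means reduced calcium response which marks RGS4 activation or potentiation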
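System: HEK293 FlpIn-TREx cells, stable M3R, doxycycline-inducible RGS4. Timing: overnight RGS4 induction, 30 min dye load 37 °C, 20 min compound RT. Also added: carbachol, ECmax concentration. Measured by: Fluo4 fluorescence kinetic imaging of calcium. Evaluation: integrated calcium ratio converted to B score.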
MrgX1 allo act: allosterically activates human MrgX1 receptor signaling | Q96LB2 | MrgX1-HEK293, Fluo-4 calcium flux, FDSS; stronger effect = higher value | B-score at 10 µM | 0.63% of 310,000 active;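 active means plate-corrected calcium response at least 3 library SD above typical, normal starting fluorescence, not activating the receptor alone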;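 further: compound read alongside a low EC10 to EC30 dose of BAM8-22 agonist; peak minus trough fluorescence over baseline measured at the second addition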
RGS4 block: human RGS4 inhibition. P49798. AID 463165. HEK293 M3R/RGS4 inducible, Fluo-4 calcium flux; stronger effect = higher value; triggered by carbachol at its EC20. B-score at 10 µM. 0.45% of 310,000 active;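 active means B-score, a plate-corrected calcium signal, over three deviations above library mean, with baseline fluorescence within five deviations of library mean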;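 further: RGS4 expression induced by doxycycline in cells with stable M3 receptor; B-score is computed from the integrated fluorescence ratio over baseline after carbachol; higher B-score means a larger calcium signal and so more RGS4 inhibition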
Target sequence (P49798 whole entry, looked up): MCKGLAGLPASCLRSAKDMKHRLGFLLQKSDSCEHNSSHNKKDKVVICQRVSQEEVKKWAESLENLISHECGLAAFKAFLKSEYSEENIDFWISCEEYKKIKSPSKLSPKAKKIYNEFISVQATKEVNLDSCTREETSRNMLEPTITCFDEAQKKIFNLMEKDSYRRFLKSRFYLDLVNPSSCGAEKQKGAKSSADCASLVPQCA
MrgX1 antag: antagonists of human MrgX1 receptor; B-score at 10 µM; MRGX1-HEK293 calcium flux, Fluo-4, BAM8-22 antagonism; stronger effect = lower value; Q96LB2; 1.3% of 310,000 active;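 active means calcium-response B-score plate-corrected more than 3 library SD below zero, starting fluorescence within 5 deviations, no agonist response on first addition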;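 further: peak minus trough fluorescence over baseline after final BAM8-22 challenge near maximal dose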
RGS4 act valid: RGS4 activation, validation assay | shares compounds with RGS4 act | HEK293 M3R/RGS4 inducible, carbachol calcium flux Fluo4 | inhibition, % at 10 µM | 89% of 1,100 active | AID 602282;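 active means inhibition above 3 SD of the buffer control wells, cut at about 41% in these data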;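 further: signal is the integrated peak-minus-minimum Fluo4 fluorescence over baseline ratio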
M3R Ca counter: RGS4 activator counter-screen hit in non-induced cells. shares compounds with RGS4 act. HEK293 M3R non-induced RGS4, Fluo4 calcium flux; after carbachol challenge at its EC90. inhibition, % at 10 µM. 82% of 1,100 active;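 active means inhibition exceeding 3 SD of buffer-only control wells, cut at about 26% in these data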;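 further: percent drop in integrated peak-minus-baseline over baseline Fluo4 ratio after carbachol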
* = called active by the depositor; i = inactive; . = not tested or not shown. Compounds with a hit are over-represented: about 3.5% of the library has one in this group of screens.

SMILES	MrgX1 ag	RGS4 act	MrgX1 allo act	RGS4 block	MrgX1 antag	RGS4 act valid	M3R Ca counter
CCCCOc1ccc(Cc2c(O)nc(SC)[nH]c2=O)cc1	i	i	i	i	i	.	.
COc1ccc(C(=O)c2sc3nc(C)cc(-c4cccs4)c3c2N)cc1OC	i	-8.7*	i	i	i	83.0*	71.3*
Cc1ccccc1CN1C(=O)/C(=C\c2ccc(C(=O)NCCN3CCOCC3)cc2)Sc2ccccc21	i	-12.1*	i	i	i	90.5*	81.3*
O=C(/C=C/c1ccco1)NC(=S)Nc1nc(-c2ccc(Cl)cc2)cs1	i	i	i	i	i	.	.
Cc1ccc(OCC(=O)O/N=C(\N)Cc2ccc([N+](=O)[O-])cc2)cc1C	i	-10.8*	i	i	i	0.0	0.0
CN(C)CCNc1oc(COc2ccc(Cl)cc2Cl)nc1C#N	i	i	i	i	-6.54*	.	.
COc1cccc(-c2ccc(NC(=O)C3CCCN(Cc4cnn(C(C)C)c4)C3)cc2)c1 (stereo not given)	i	-10.9*	i	i	i	92.0*	78.8*
Cc1c(C(=O)CN2CCCC(C)(C)C2)c2ccccc2n1C	i	i	i	i	i	.	.
Cc1nc2ccc(Br)cc2c2c1CC(CBr)O2 (stereo not given)	i	-8.08*	i	i	i	64.5*	83.8*
CC(C)=CCc1c(O)cc(O)c2c1OC(c1ccc(O)cc1)CC2=O (stereo not given)	i	-9.93*	i	i	i	90.5*	85.8*
CCCCNC(=S)N/N=C1\C(=O)c2cccc3cccc1c23	i	i	i	i	i	.	.
CC(C)CC1CCCCC1OC(=O)CN1CCCCC1 (stereo not given)	i	-8.48*	i	i	i	85.5*	37.3*
COC(=O)C(Nc1ccccc1Cl)(c1cc(C)c(O)c(C)c1)C(F)(F)F (stereo not given)	i	-9.6*	i	i	i	93.0*	97.3*
CNC(=S)N(CCO)Cc1cc2cc3c(cc2[nH]c1=O)OCCO3	i	i	i	i	i	.	.
CCC(C)(C)NC(=O)c1cc(S(=O)(=O)N2CCCCC2)ccc1N1CCOCC1	i	i	i	i	i	.	.
O=C(CN1C(=O)c2cccnc2Oc2ccc(Cl)cc21)Nc1ccccc1F	i	i	i	i	i	.	.
COc1cccc(C(=O)NCC2CCN(c3ccc(S(=O)(=O)N4CCOCC4)cc3)CC2)c1	i	-8.61*	i	i	i	91.5*	58.3*
O=C(Cc1ccc([N+](=O)[O-])cc1)OCc1c(F)cccc1Cl	i	i	i	i	i	.	.
COCCNCC(=O)N1c2ccccc2Sc2ccccc21	i	-9.49*	i	i	i	93.5*	40.8*
CC(=O)c1c(C)[nH]c(C(=O)Nc2nc(-c3ccc(Cl)cc3)cs2)c1C	i	-8.24*	i	i	i	94.0*	91.8*
CCCCCCOC(=O)Nc1ccc(S(=O)(=O)Nc2cccc([N+](=O)[O-])c2)cc1	i	i	i	i	i	.	.
COCCCNc1oc(COc2ccc(Cl)cc2Cl)nc1C#N	i	i	i	i	i	.	.
CC1(C)CC(=O)C2=C(C1)OC(N)=C(C#N)C2c1cn(-c2ccccc2)nc1-c1ccccc1 (stereo not given)	i	-10.9*	i	i	i	0.0	0.0
NNc1ccc(Cc2ccc(Cl)cc2Cl)nn1	i	i	i	i	i	.	.
CC(C)(C)C(=O)CSc1nnc(Nc2ccccc2)s1	i	i	i	i	i	.	.
SMILES	MrgX1 ag	RGS4 act	MrgX1 allo act	RGS4 block	MrgX1 antag	RGS4 act valid	M3R Ca counter
Cc1cc(S(=O)(=O)NCCC2=CCCCC2)ccc1Br	i	-9.55*	i	i	i	92.0*	83.3*
OC(C#CCN1CCCC1)(c1ccccc1)c1cccnc1 (stereo not given)	i	-8.17*	i	i	i	92.5*	86.3*
CCN(CC)CC#CC(O)(c1ccccc1)c1ccccc1	i	-12.6*	i	i	i	93.5*	91.8*
Cc1ccc(NC(=S)N(CCN2CCCCC2)Cc2ccco2)cc1Cl	i	i	i	i	i	.	.
CC(C)(C)c1ccc(C(=O)NCC(=O)N/N=C/c2cccnc2)cc1	i	i	i	i	i	.	.
COC(=O)c1ccccc1NC(=O)COc1ccccc1	i	i	i	i	i	.	.
COc1ccc(NC(=O)CN(C)C(C)C(=O)NC(=O)NC2CCCCC2)cc1 (stereo not given)	i	i	i	i	i	.	.
COc1ccc(N2CCN(c3ncnc4scc(-c5ccc(C)cc5)c34)CC2)cc1	i	-7.86*	i	i	i	0.0	0.0
Cc1cc(Cn2nc(C(=O)NCC3CC3)cc2-c2ccccc2)on1	i	i	i	i	i	.	.
CCOCc1nnc(NC(=O)CCc2ccccc2)s1	i	i	i	i	i	.	.
COc1ccccc1OCC(O)CN1CCN(C(=O)c2ccccc2)CC1 (stereo not given)	i	i	i	i	i	.	.
COc1ccc(CNC(=O)C(C#N)c2nc3ccccc3nc2N2CCN(C)CC2)cc1 (stereo not given)	i	i	i	i	i	.	.
Cc1cc2oc(=O)cc(CN(C)Cc3ccccc3)c2cc1C(C)C	i	i	i	i	i	.	.
CCC(C)c1ccccc1NC(=O)CN1CCN(C/C=C/c2ccccc2)CC1 (stereo not given)	i	-10.3*	i	i	i	76.0*	83.8*
S=c1[nH]nc(-c2ccccc2Cl)n1/N=C/C=C/c1ccco1	i	-8.18*	i	i	i	94.5*	88.8*
O=S(=O)(c1ccc(Br)s1)N1CCN(Cc2ccc3c(c2)OCO3)CC1	i	-9.34*	i	i	i	89.5*	85.8*
CCCCN(CCCC)CCNC(=O)c1cn(C)c2ccc(S(=O)(=O)N3CCCC3)cc2c1=O	i	i	i	i	i	.	.
CCOC(=O)COc1nc2c(c(-c3ccco3)c1C#N)CCc1ccccc1-2	i	-7.83*	i	i	i	81.5*	36.8*
c1ccc(Oc2cccc(OCCCCN3CCCC3)c2)cc1	i	-10.9*	i	i	i	94.0*	87.8*

Screening results as filed in PubChem BioAssay.
